Experimental data from ChEMBL document CHEMBL5154669, “G-Quadruplex DNA as a Target in Pathogenic Bacteria: Efficacy of an Extended Naphthalene Diimide Ligand and Its Mode of Action” (J Med Chem, 2022).

Experiments:
Escherichia coli [1] = assay: Antibacterial activity against Escherichia coli LMG 8223; assay type: functional, organism-based; conditions: DDE = dose-dependent effect
Method in brief: (§1)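 Cultures were inoculated at 2% and grown at 37 °C, with OD600 read every 5 min for 8 h. NDI-10 was added at exponential-phase onset (~3 h). Concentrations were 32, 16, 8 and 4 μM for E. coli, and 16, 8, 4 and […] μM for the Gram-positive strains.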

Escherichia coli [2] = assay: Bactericidal against Escherichia coli LMG 8223 assessed as inhibition of bacterial growth; assay type: functional
Method in brief: (§2)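 A standard MIC plate (128–2 μM, cMHB, 20 h, 37 °C) was read at OD600. Each well then seeded at 10% a fresh compound-free cMHB plate, grown another 20 h at 37 °C and read at OD600. No growth at the same concentration in both plates counted as bactericidal. Growth above the MIC counted as bacteriostatic. Done in triplicate.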

DNA [3] = assay: Stabilization of Staphylococcus aureus in G Quadruplex DNA GGGGCTAATTGGGGCTGGTGG assessed as change in melting temperature at 10 uM incubated for 16 hrs by […]; assay type: nucleic-acid assay
Method in brief: (§3)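 Readout was CD melting, not FRET: 2.5 μM oligonucleotide in 10 mM lithium cacodylate pH 7.4 with KCl set per sequence (initial Tm 60-70 °C). Annealed 95 °C 5 min, cooled to room temperature over 4 h, then ligand 10 μM (4 equiv) equilibrated 16 h at 20 °C. Ellipticity at 260 nm tracked every 0.1 °C, 20-95 °C at 5 °C/min; Tm by van't Hoff two-state fit.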

DNA [4] = assay: Stabilization of Staphylococcus aureus in G Quadruplex DNA GGGGCTAATTGGGGCTGGTGG assessed as melting at 10 uM incubated for 16 hrs temperature by […]; assay type: nucleic-acid assay; method in brief: as §3
Escherichia coli [5] = assay: Antibacterial activity against Escherichia coli LMG 8223 infected in Galleria mellonella assessed as survival at 5 to 10 mg/kg after 5 days; assay type: functional; conditions: dose 5-10 mg/kg, time 5 day
Method in brief: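 Larvae, 20 per group, were infected with 10 µL of saline-washed bacteria into the left proleg: E. coli at 10⁶ CFU/worm and S. aureus at 10⁵ CFU/worm. After 1 h at 37 °C, the compound (5 or 10 mg/kg) was injected into the last right proleg. Controls were meropenem 5 mg/kg (E. coli), rifampicin 10 mg/kg (S. aureus) and NaCl 0.9%. Mortality was followed over 5 d at 37 °C.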

Enterobacter cloacae = assay: Bactericidal activity against Enterobacter cloacae LMG 02783 assessed as inhibition of bacterial growth; assay type: functional; method in brief: as §2
Staphylococcus aureus [6] = assay: Antibacterial activity against Staphylococcus aureus LMG 15975 assessed as inhibition of bacterial growth incubated for 20 hrs by CLSI based broth microdilution method; assay type: functional
Method in brief: (§4)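 Broth microdilution in cation-adjusted Mueller-Hinton broth following CLSI guidelines. DMSO stocks were at 10 mM; compounds were twofold serially diluted over 128 to 2 μM. The inoculum was at 5 × 10⁵, prepared from colonies grown 20 h at 37 °C and adjusted to 0.5 McFarland. Plates ran 20 h at 37 °C with OD600 read-out. MIC was the lowest concentration inhibiting visible growth, in triplicate.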

Staphylococcus aureus [7] = assay: Antibacterial activity against Staphylococcus aureus LMG 8224; assay type: functional, organism-based; conditions: DDE = dose-dependent effect; method in brief: as §1
Bacillus cereus [8] = assay: Antimicrobial activity against Bacillus cereus ATCC 10987 assessed as inhibition of bacterial growth in presence of D11 incubated for 20 hrs; conditions: ATCC 10987, 20 h
Enterococcus faecium [9] = assay: Antibacterial activity against Enterococcus faecium LMG 16003; assay type: functional, organism-based; conditions: DDE = dose-dependent effect; method in brief: as §1
DNA [10] = assay: Stabilization of Escherichia coli in G-quadruplex DNA GGT GGG GAG GGG TAA GGG G assessed as change in melting temperature at 10 uM incubated for 16 hrs by FRET method; assay type: nucleic-acid assay; conditions: in the assay text read “by CD melting method” for “by FRET method”; method in brief: as §3
Klebsiella pneumoniae [11] = assay: Antibacterial activity against Klebsiella pneumoniae LMG 20218 assessed as inhibition of bacterial growth incubated for 20 hrs by CLSI based broth microdilution method; assay type: functional; method in brief: as §4
Bacillus cereus [12] = assay: Antibacterial activity against Bacillus cereus ATCC 14579 assessed as inhibition of bacterial growth incubated for 20 hrs by CLSI based broth microdilution method; assay type: functional; method in brief: as §4
[13] = tested on: Staphylococcus epidermidis; assay: Antibacterial activity against Staphylococcus epidermidis Tu3298 assessed as inhibition of bacterial growth incubated for 20 hrs by CLSI based broth microdilution method; assay type: functional; method in brief: as §4
Enterococcus faecium [14] = assay: Bacteriostatic activity against Enterococcus faecium LMG 16003 assessed as inhibition of bacterial growth; assay type: functional; method in brief: as §2
Acinetobacter baumannii [15] = assay: Antibacterial activity against Acinetobacter baumannii LMG 01041 assessed as inhibition of bacterial growth incubated for 20 hrs by CLSI based broth microdilution method; assay type: functional; method in brief: as §4
Klebsiella pneumoniae [16] = assay: Bactericidal activity against Klebsiella pneumoniae LMG 20218 assessed as inhibition of bacterial growth; assay type: functional; method in brief: as §2
Pseudomonas aeruginosa [17] = assay: Antimicrobial activity against Pseudomonas aeruginosa LMG 6395 assessed as inhibition of bacterial growth in presence of D11 incubated for 20 hrs; conditions: LMG 6395, 20 h
Pseudomonas aeruginosa [18] = assay: Antibacterial activity against Pseudomonas aeruginosa LMG 6395 assessed as inhibition of bacterial growth incubated for 20 hrs by CLSI based broth microdilution method; assay type: functional; method in brief: as §4
Enterococcus faecium [19] = assay: Antibacterial activity against Enterococcus faecium LMG 11423 assessed as inhibition of bacterial growth incubated for 20 hrs by CLSI based broth microdilution method; conditions: LMG 11423, 20 h
Enterococcus faecalis = assay: Antibacterial activity against Enterococcus faecalis LMG 08222 assessed as inhibition of bacterial growth incubated for 20 hrs by CLSI based broth microdilution method; assay type: functional; method in brief: as §4
DNA [20] = assay: Stabilization of Escherichia coli in G-quadruplex DNA GGG GGA GGA GGA CGG GGG assessed as melting temperature at 10 uM incubated for 16 hrs by […]; assay type: nucleic-acid assay; method in brief: as §3
Bacillus cereus [21] = assay: Antibacterial activity against Bacillus cereus ATCC 10987; assay type: functional, organism-based; conditions: DDE = dose-dependent effect; method in brief: as §1
Acinetobacter baumannii [22] = assay: Antimicrobial activity against Acinetobacter baumannii LMG 01041 assessed as inhibition of bacterial growth in presence of D11 incubated for 20 hrs; conditions: LMG 01041, 20 h
Enterococcus faecium [23] = assay: Antibacterial activity against Enterococcus faecium LMG 16003 assessed as inhibition of bacterial growth incubated for 20 hrs by CLSI based broth microdilution method; assay type: functional; method in brief: as §4
DNA [24] = assay: Stabilization of Escherichia coli in G-quadruplex DNA GGG GCG GGG TGG GTT GG assessed as melting temperature at 10 uM incubated for 16 hrs by FRET method; assay type: nucleic-acid assay
Escherichia coli [25] = assay: Antibacterial activity against Escherichia coli LMG 8223 assessed as inhibition of bacterial growth incubated for 20 hrs by CLSI based broth microdilution method; assay type: functional; method in brief: as §4
Pseudomonas aeruginosa [26] = assay: Bactericidal activity against Pseudomonas aeruginosa LMG 6395 assessed as inhibition of bacterial growth; assay type: functional; method in brief: as §2
Staphylococcus aureus [27] = assay: Antibacterial activity against Staphylococcus aureus LMG 8224 infected in Galleria mellonella assessed as survival at 5 to 10 mg/kg after 3 days; conditions: dose 5-10 mg/kg, time 3 day

Structure (SMILES): CN(C)CCCn1c(=O)c2ccc3c(=O)n(CCCN(C)C)c(=O)c4c5[nH]c6ccccc6[nH]c5c(c1=O)c2c34.O=C(O)C(F)(F)F.O=C(O)C(F)(F)F
- Activity (Escherichia coli [1]): Dde
- MIC (Escherichia coli [2]): 16 µM
- ΔTm (DNA [3]): 27.3 °C
- Tm (DNA [4]): 88.3 °C
- Activity (Escherichia coli [5]): 90%
- MIC (Enterobacter cloacae): 8 µM
- MIC (Staphylococcus aureus [6]): 16 µM
- Activity (Staphylococcus aureus [7]): Dde
- MIC (Bacillus cereus [8]): 8 µM
- Activity (Enterococcus faecium [9]): Dde
- ΔTm (DNA [10]): 31 °C
- MIC (Klebsiella pneumoniae [11]): > 128 µM
- MIC (Bacillus cereus [12]): 8 µM
- MIC [13]: 16 µM
- MIC (Enterococcus faecium [14]): 32 µM
- MIC (Acinetobacter baumannii [15]): 64 µM
- MIC (Klebsiella pneumoniae [16]): > 128 µM
- MIC (Pseudomonas aeruginosa [17]): 4 µM
- MIC (Pseudomonas aeruginosa [18]): 128 µM
- MIC (Enterococcus faecium [19]): 4 µM
- MIC (Enterococcus faecalis): 8 µM
- Tm (DNA [20]): > 95 °C
- Activity (Bacillus cereus [21]): Dde
- MIC (Acinetobacter baumannii [22]): 8 µM
- MIC (Enterococcus faecium [23]): 4 µM
- Tm (DNA [24]): 82.5 °C
- MIC (Escherichia coli [25]): 16 µM
- MIC (Pseudomonas aeruginosa [26]): 128 µM
- Activity (Staphylococcus aureus [27]): 70%
